Results as given in ChEMBL document CHEMBL1152574, “Novel 2H-isoquinolin-3-ones as antiplasmodial falcipain-2 inhibitors” (Bioorg Med Chem, 2009).
pIC50, pKi: −log10 of the molar value.

Assays:
Plasmodium falciparum = assay: Antiplasmodial activity against Plasmodium falciparum FcBR; format: functional, organism-based; details: FCBR/Columbia
Procedure, shortened: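 Synchronized ring-stage parasites (strain FCBR) grown in human RBC (A Rh+), RPMI 1640 with 25 mM HEPES, 20 mM bicarbonate, 0.5% AlbuMAX I, 2.5% hematocrit, 37 °C under 94% N₂/1% O₂/5% CO₂; plated at 1% parasitemia with compounds (DMSO stock diluted 10-fold in 50% ethanol), 100–0.0488 µM, in quadruplicate; 50% ethanol as negative control; dose-dependent effect on development quantified.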

Rhodesain = Rhodesain (Trypanosoma brucei rhodesiense, UniProt Q95PM0); assay: Inhibition of Trypanosoma brucei rhodesiense rhodesain; details: for pKi: read-out: Ki
Procedure, shortened: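 Continuous fluorometric progress-curve assay in 100 mM sodium acetate, pH 5.5, with 10 mM DTT. Substrate is Cbz-Phe-Arg-AMC (40 or 10, depending on enzyme). Inhibitors come from DMSO stocks, at increasing concentrations up to 100. AMC read at ex 365/em 460 nm, each assay run twice. Kiapp is taken from a Dixon plot and corrected to zero substrate with Km to give Ki.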

[1] = Inhibition of Plasmodium falciparum falcipain-2
Procedure, shortened: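 Recombinant FP-2 in 100 mM sodium acetate pH 5.5, 10 mM DTT, substrate Cbz-Phe-Arg-AMC; reversibility screen at 100 µM with E-64 control, then continuous progress-curve assays with 0–100 µM inhibitor; fluorescence ex 365/em 460 nm; run twice; Ki from Dixon plot, corrected to zero substrate using Km 21.5 µM.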

Cathepsin B = Cathepsin B (Homo sapiens, UniProt P07858); assay: Inhibition of human cathepsin B; details: for pKi: read-out: Ki
Procathepsin L = Procathepsin L (Homo sapiens, UniProt P07711); assay: Inhibition of human cathepsin L
Procathepsin L, sequence (P07711 whole entry): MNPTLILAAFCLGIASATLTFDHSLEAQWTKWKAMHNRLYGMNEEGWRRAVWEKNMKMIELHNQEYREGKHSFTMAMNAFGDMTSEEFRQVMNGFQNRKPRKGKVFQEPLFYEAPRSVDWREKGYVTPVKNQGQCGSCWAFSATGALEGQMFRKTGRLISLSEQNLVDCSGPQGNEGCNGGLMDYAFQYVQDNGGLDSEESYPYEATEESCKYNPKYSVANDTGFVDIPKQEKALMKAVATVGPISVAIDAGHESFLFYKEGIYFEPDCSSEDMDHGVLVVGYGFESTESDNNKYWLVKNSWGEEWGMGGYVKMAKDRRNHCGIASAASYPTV

Rhodesain, sequence (Q95PM0 whole entry): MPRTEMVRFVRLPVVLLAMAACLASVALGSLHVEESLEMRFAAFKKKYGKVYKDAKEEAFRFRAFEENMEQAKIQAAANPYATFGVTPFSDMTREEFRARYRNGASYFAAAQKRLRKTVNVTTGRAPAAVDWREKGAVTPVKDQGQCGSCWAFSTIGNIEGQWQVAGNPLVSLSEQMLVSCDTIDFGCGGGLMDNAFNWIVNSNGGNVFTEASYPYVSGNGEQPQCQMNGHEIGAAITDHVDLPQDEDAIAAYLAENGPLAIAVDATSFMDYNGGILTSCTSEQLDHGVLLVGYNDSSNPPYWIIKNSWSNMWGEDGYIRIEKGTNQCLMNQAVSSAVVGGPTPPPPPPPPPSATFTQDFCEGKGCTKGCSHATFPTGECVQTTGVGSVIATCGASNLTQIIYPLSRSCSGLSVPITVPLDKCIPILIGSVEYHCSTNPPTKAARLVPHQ

Ki (Rhodesain)	Ki (Cathepsin B)	SMILES	pIC50 (Plasmodium falciparum)	pKi (Rhodesain)	pKi [1]	pKi (Cathepsin B)	pKi (Procathepsin L)
–	–	CC(=O)Oc1cc2cc3c(cc2c(-c2ccc(N)cc2)n1)OCO3	4.23	4.42	4.71	5.17	4.87
–	–	COc1ccc(-c2c3cc4c(cc3cc(=O)n2NC(=O)OC(C)(C)C)OCO4)cc1	5.11	4.71	4.61	5.12	5.39
–	–	COc1ccc(-c2c3cc4c(cc3cc(=O)n2N)OCO4)cc1	4.59	5.20	4.82	4.79	5.15
–	–	CCOC(=O)Nn1c(-c2ccc(OC)cc2)c2cc3c(cc2cc1=O)OCO3	5.08	5.03	4.20	4.78	5.11
–	–	COc1ccc(-c2c3cc(OCc4ccccc4)c(OCc4ccccc4)cc3cc(=O)n2N)cc1	4.77	5.40	5.64	5.48	5.38
–	–	Cc1cc2cc3c(cc2c(-c2ccc(N)cc2)n1)OCO3	4.41	4.71	5.14	5.16	5.06
–	–	COc1ccc(-c2c3cc4c(cc3cc(=O)n2NC(=O)Nc2ccc(SC)cc2)OCO4)cc1	< 4.00	4.73	5.19	5.40	6.07
Not Active	Not Active	COc1ccc(-c2c3cc(OC)c(OC)cc3cc(=O)n2NC(=O)OC(C)(C)C)cc1	5.03	–	4.39	–	4.40
–	–	COc1ccc(-c2c3cc4c(cc3cc(=O)n2NC(=O)Nc2ccc(C(C)=O)cc2)OCO4)cc1	4.93	4.85	5.23	5.43	5.68
–	–	CC(C)C[C@H](NC(=O)[C@H]1O[C@@H]1C(=O)O)C(=O)NCCCCN=C(N)N [E-64]	–	–	6.54	4.80	–
